ChEMBL document CHEMBL5653631, “A Potent and Selective ULK1 Inhibitor Suppresses Autophagy and Sensitizes Cancer Cells to Nutrient Stress” (iScience, 2018)
Values belong to the compound of their own block, whether it stands above or below them.

Assays:
[1] = target: Ribosomal protein S6 kinase alpha-2 (Homo sapiens) (UniProt Q15349); assay: Inhibition of human recombinant RSK3 at 500 nM in presence of ATP by radiometric assay relative to control
Homo sapiens = species: Homo sapiens; assay: Inhibition of human recombinant CK1d at 500 nM in presence of ATP by radiometric assay relative to control
[2] = target: Cyclin-dependent kinase 18 (Homo sapiens) (UniProt Q07002); assay: Inhibition of human recombinant PCTAIRE3 at 500 nM related to control ULK1
[3] = target: T1, Serine/threonine-protein kinase BRSK2 (Homo sapiens) (UniProt Q8IWQ3); assay: Inhibition of human recombinant BRSK2 at 15 nM related to control ULK1
T1 sequence (whole entry): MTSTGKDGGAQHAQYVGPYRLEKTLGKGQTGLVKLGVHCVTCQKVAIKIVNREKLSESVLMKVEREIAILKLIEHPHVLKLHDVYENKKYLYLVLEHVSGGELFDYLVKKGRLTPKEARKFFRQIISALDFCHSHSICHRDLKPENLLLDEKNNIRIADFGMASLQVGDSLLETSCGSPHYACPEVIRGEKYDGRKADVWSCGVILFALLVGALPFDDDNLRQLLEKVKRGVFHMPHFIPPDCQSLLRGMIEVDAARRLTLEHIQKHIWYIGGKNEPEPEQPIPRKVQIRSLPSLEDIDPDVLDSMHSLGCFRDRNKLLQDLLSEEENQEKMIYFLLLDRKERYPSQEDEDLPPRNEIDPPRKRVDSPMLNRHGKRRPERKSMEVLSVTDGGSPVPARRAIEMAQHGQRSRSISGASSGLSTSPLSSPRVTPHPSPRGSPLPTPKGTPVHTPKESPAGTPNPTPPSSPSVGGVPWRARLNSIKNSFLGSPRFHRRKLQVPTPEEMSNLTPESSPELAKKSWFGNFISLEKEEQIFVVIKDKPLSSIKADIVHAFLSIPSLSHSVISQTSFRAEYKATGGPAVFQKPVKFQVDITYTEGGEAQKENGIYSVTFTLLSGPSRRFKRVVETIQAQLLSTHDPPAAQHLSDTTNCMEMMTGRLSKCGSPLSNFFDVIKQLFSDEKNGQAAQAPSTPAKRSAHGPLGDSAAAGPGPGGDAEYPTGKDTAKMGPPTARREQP
Procedure, shortened: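 Recombinant human kinase panel (327 kinases) run as radiometric activity assays, each kinase in duplicate at one compound concentration. Activity remaining expressed relative to vehicle control; percent inhibition taken as 100% minus % activity remaining.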

[4] = target: T2, G protein-coupled receptor kinase 3 (Homo sapiens) (UniProt P35626); assay: Inhibition of human recombinant BARK2 at 40 nM related to control ULK1
T2 sequence (whole entry): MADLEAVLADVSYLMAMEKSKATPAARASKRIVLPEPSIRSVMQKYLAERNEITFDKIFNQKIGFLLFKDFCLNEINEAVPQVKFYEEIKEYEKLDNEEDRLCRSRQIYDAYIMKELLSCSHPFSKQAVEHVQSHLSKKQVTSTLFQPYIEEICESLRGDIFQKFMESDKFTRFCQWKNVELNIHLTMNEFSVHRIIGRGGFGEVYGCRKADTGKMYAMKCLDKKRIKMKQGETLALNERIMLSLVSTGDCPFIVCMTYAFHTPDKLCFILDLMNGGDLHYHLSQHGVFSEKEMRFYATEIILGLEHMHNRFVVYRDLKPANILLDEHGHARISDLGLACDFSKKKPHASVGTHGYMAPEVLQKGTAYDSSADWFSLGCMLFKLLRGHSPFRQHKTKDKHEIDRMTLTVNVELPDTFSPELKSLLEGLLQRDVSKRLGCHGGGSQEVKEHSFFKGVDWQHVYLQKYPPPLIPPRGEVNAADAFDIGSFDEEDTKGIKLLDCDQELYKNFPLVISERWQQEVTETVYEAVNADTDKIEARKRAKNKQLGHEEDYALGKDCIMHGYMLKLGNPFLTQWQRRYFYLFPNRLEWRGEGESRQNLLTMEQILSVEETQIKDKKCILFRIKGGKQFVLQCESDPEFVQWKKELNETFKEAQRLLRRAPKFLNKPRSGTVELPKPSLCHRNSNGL
Procedure, shortened: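 Radiometric activity assays in a panel of 327 human recombinant kinases, each run in duplicate at one inhibitor concentration. Activity remaining is expressed as percent of vehicle control, and percent inhibition is calculated as 100% minus percent activity remaining.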

[5] = target: Serine/threonine-protein kinase pim-1 (Homo sapiens) (UniProt P11309); assay: Inhibition of human recombinant PIM1 at 40 nM related to control ULK1
[6] = target: NT-3 growth factor receptor (Homo sapiens) (UniProt Q16288); assay: Inhibition of human recombinant TRKC at 40 nM in presence of ATP by radiometric assay relative to control
Sequence of NT-3 growth factor receptor (Homo sapiens) (Q16288 32-839 limits assumed): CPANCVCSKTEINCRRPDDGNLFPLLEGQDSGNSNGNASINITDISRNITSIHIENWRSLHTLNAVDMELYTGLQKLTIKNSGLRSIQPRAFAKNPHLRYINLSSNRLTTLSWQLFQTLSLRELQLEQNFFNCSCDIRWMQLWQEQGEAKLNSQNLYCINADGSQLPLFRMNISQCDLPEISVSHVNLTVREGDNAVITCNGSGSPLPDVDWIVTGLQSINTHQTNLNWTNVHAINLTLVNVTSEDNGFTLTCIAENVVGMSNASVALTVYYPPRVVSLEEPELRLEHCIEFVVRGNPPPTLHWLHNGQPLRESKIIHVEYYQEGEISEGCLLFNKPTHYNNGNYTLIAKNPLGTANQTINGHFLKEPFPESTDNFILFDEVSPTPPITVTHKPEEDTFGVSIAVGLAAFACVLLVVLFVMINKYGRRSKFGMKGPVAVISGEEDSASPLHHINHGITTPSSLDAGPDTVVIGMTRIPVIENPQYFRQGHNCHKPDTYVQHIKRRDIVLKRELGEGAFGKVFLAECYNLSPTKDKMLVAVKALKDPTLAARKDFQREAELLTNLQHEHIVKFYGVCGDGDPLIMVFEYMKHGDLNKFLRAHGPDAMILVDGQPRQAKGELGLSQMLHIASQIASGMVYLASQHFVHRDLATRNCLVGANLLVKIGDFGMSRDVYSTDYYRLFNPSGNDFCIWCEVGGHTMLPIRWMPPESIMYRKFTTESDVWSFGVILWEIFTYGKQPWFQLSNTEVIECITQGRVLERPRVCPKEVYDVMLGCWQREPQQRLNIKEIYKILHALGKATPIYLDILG

Sequence of Ribosomal protein S6 kinase alpha-2 (Homo sapiens) (Q15349 whole entry): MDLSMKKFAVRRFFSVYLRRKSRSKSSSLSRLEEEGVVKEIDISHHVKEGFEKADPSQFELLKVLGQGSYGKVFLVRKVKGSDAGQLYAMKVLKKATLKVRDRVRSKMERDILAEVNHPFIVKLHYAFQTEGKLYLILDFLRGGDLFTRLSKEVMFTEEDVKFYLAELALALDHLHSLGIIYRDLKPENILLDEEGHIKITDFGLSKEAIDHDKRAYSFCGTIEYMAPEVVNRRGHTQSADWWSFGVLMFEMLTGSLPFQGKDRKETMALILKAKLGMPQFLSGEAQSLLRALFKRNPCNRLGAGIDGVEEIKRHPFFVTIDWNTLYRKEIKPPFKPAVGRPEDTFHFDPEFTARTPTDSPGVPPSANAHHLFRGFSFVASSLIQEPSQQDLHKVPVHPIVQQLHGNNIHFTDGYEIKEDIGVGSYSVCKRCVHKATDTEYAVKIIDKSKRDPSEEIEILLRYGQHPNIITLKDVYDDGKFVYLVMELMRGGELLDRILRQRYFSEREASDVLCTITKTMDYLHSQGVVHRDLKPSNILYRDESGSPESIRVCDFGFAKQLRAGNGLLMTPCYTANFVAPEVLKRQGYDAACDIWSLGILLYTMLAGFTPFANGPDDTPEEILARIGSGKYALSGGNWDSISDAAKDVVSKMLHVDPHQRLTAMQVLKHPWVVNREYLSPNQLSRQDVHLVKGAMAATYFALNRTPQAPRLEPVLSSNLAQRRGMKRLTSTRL
Sequence of Serine/threonine-protein kinase pim-1 (Homo sapiens) (P11309 whole entry, looked up): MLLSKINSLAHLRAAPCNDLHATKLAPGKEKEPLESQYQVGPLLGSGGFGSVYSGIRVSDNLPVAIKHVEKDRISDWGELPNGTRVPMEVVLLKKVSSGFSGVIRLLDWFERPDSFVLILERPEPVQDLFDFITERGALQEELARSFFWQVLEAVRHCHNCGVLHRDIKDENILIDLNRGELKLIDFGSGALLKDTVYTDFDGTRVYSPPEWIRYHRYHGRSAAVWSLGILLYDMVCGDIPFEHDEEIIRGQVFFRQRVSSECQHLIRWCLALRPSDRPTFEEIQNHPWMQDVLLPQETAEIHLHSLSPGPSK
Sequence of Cyclin-dependent kinase 18 (Homo sapiens) (Q07002 whole entry): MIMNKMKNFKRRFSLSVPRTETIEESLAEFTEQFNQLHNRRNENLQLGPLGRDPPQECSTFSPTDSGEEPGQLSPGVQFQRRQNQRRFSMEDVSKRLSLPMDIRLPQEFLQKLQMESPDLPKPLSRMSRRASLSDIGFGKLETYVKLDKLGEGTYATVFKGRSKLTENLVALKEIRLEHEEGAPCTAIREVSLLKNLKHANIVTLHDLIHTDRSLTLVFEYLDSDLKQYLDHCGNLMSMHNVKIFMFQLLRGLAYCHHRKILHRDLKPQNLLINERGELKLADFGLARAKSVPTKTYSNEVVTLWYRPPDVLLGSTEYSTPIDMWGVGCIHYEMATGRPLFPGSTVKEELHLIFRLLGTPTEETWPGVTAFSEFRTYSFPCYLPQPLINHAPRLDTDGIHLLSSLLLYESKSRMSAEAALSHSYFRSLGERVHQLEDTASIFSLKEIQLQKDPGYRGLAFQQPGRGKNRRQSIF

inhibition [1]: 49%
inhibition (Homo sapiens): 10%
fold change (FC) [2]: 0.27
Compound: CNC(=O)c1ccccc1Oc1nc(Nc2cc(OC)c(OC)c(OC)c2)ncc1Br

fold change (FC) [3]: 0.28
Compound: CC(C)[C@H](NC(=O)c1cc(-c2cnn3cc(-c4ccc(OCCN5CCCCC5)cc4)cnc23)cs1)C(F)(F)F

fold change (FC) [4]: 0.1
fold change (FC) [5]: 0.07
inhibition [6]: 0%
Compound: O=C(N[C@@H](C1CC1)C(F)(F)F)c1cc(-c2cnn3cc(-c4ccc(F)cc4)cnc23)cs1
